In ChEMBL document CHEMBL1799966, “Synthesis and anticancer activity of oxindole derived imidazo[1,5-a]pyrazines” (Eur J Med Chem, 2011):
Activity calls are given as the source filed them. The calls are words filed in the database; no cut-off is given here.

Tests used:
[1] = system: 786-0; assay: Cytotoxicity against human 786-0 cells; assay type: functional
How it was run: (§1)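 NCI 60-cell panel second-stage testing by NCI standard procedures. Compound was dissolved in DMSO and tested at five 10-fold dilutions: 10^-4, 10^-5, 10^-6, 10^-7 and 10^-8 M.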

[2] = system: IGROV-1; assay: Cytotoxicity against human IGROV1 cells; assay type: functional; how it was run: as §1
[3] = system: SN12C; assay: Cytotoxicity against human SN12C cells; assay type: functional
How it was run: (§2)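 NCI 60-cell-line panel protocol. Primary screen used a single 10^-5 M concentration with 48 h incubation, and percent growth was read against untreated cells by sulforhodamine B protein staining. The five-dose follow-up used a DMSO solution at five 10-fold dilutions from 10^-4 to 10^-8 M.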

[4] = system: A549; assay: Induction of cell cycle arrest in human A549 cells assessed as accumulation at G2/M phase at 6.5 uM after 24 hrs by propidium iodide staining-based FACS analysis (reference value: 20.92 %); assay type: functional
How it was run: (§3)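 A549 cells (1 × 10^6) in six-well plates received 6.5 µM (final) for 24 h or 48 h. Floating and adherent cells were fixed in 70% ethanol, washed in PBS, then stained for 20 min with 50 µg/mL propidium iodide in hypotonic citrate/Triton X-100 buffer with DNase-free RNase A. Cells were analysed by FACS.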

[5] = system: KM12; assay: Cytotoxicity against human KM12 cells; assay type: functional; how it was run: as §1
[6] = system: Malme-3M; assay: Cytotoxicity against human MALME-3M cells; assay type: functional; how it was run: as §1
[7] = system: A549; assay: Induction of apoptosis in human A549 cells assessed as apoptotic cells at 6.5 uM after 48 hrs using Annexin V-FITC and PI staining by flow cytometry (reference value: 2.6 %); assay type: functional
[8] = system: A549; assay: Induction of cell cycle arrest in human A549 cells assessed as accumulation at S phase at 6.5 uM after 24 hrs by propidium iodide staining-based FACS analysis (reference value: 19.21 %); assay type: functional; how it was run: as §3
[9] = system: UACC-62; assay: Cytotoxicity against human UACC62 cells; assay type: functional; how it was run: as §2
[10] = system: ACHN; assay: Cytotoxicity against human ACHN cells; assay type: functional; how it was run: as §1
[11] = system: TK-10; assay: Cytotoxicity against human TK10 cells; assay type: functional; how it was run: as §2
[12] = system: NCI/ADR-RES; assay: Cytotoxicity against human NCI/ADR-RES cells; assay type: functional; how it was run: as §1
[13] = system: A549; assay: Induction of apoptosis in human A549 cells assessed as apoptotic cells at 6.5 uM after 24 hrs using Annexin V-FITC and PI staining by flow cytometry (reference value: 2.6 %); assay type: functional
[14] = system: A549; assay: Cytotoxicity against human A549 cells; assay type: functional
[15] = system: EKVX; assay: Cytotoxicity against human EKVX cells; assay type: functional; how it was run: as §1
[16] = system: NCI-H460; assay: Cytotoxicity against human NCI-H460 cells; assay type: functional; how it was run: as §1
[17] = system: A549; assay: Induction of cell cycle arrest in human A549 cells assessed as accumulation at G0/G1 phase at 6.5 uM after 24 hrs by propidium iodide staining-based FACS analysis (reference value: 56.26 %); assay type: functional; how it was run: as §3
[18] = system: SW-620; assay: Cytotoxicity against human SW620 cells; assay type: functional; how it was run: as §2
[19] = system: SR; assay: Cytotoxicity against human SR cells; assay type: functional; how it was run: as §2
[20] = system: M14; assay: Cytotoxicity against human M14 cells; assay type: functional; how it was run: as §1
[21] = system: A549; assay: Induction of apoptosis in human A549 cells assessed as cytoplasmic condensation at 6.5 uM after 24 to 48 hrs by Hoechst 33342 staining; assay type: functional, cell-based
How it was run: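 A549 cells were grown 24 h on coverslips at 10,000 cells, then exposed to 6.5 µM for 24 h and 48 h, with 0.001% DMSO vehicle controls. Hoechst 33342 (0.5 µg/mL) with 4% paraformaldehyde was applied for 30 min at 37 °C. Random fields were examined by fluorescence microscopy, scoring relative fluorescence and nuclear fragmentation.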

[22] = system: HOP-62; assay: Cytotoxicity against human HOP62 cells; assay type: functional; how it was run: as §1
[23] = system: A498; assay: Cytotoxicity against human A498 cells; assay type: functional; how it was run: as §1
[24] = system: LOX IMVI; assay: Cytotoxicity against human LOXIMVI cells; assay type: functional; how it was run: as §1
[25] = system: NCI-H322M; assay: Cytotoxicity against human NCI-H322M cells; assay type: functional; how it was run: as §1
[26] = system: A549; assay: Induction of cell cycle arrest in human A549 cells assessed as accumulation at sub G1 phase at 6.5 uM after 24 hrs by propidium iodide staining-based FACS analysis (reference value: 1.02 %); assay type: functional; how it was run: as §3
[27] = system: SNB-75; assay: Cytotoxicity against human SNB75 cells; assay type: functional; how it was run: as §2
[28] = system: UACC-257; assay: Cytotoxicity against human UACC257 cells; assay type: functional; how it was run: as §2
[29] = system: A549; assay: Induction of cell cycle arrest in human A549 cells assessed as accumulation at S phase at 6.5 uM after 48 hrs by propidium iodide staining-based FACS analysis (reference value: 19.21 %); assay type: functional; how it was run: as §3
[30] = system: SK-OV-3; assay: Cytotoxicity against human SKOV3 cells; assay type: functional; how it was run: as §2
[31] = system: SF-268; assay: Cytotoxicity against human SF268 cells; assay type: functional; how it was run: as §1
[32] = system: K562; assay: Cytotoxicity against human K562 cells; assay type: functional; how it was run: as §1
[33] = system: OVCAR-8; assay: Cytotoxicity against human OVCAR8 cells; assay type: functional; how it was run: as §1
[34] = system: MDA-MB-231; assay: Cytotoxicity against human MDA-MB-231 cells; assay type: functional; how it was run: as §1
[35] = system: A549; assay: Induction of apoptosis in human A549 cells assessed as viable cells at 6.5 uM after 24 hrs using Annexin V-FITC and PI staining by flow cytometry (reference value: 11.1 %); assay type: functional; details: A549, 24 h, read-out: Activity
[36] = system: SK-MEL-2; assay: Cytotoxicity against human SK-MEL-2 cells; assay type: functional; how it was run: as §1

O=C1Nc2ccccc2/C1=C\c1nc(-c2ccccc2F)n2ccccc12
GI50 [1]: 3.44 µM
GI50 [2]: 2.04 µM
GI50 [3]: 4.32 µM
Activity [4]: 17.46%
GI50 [5]: 3.49 µM
GI50 [6]: 3.07 µM
Activity [7]: 87.4%
Activity [8]: 13.51%
GI50 [9]: 6.32 µM
GI50 [10]: 3.3 µM
GI50 [11]: 4.05 µM
GI50 [12]: 3.36 µM
Activity [13]: 61.5%
GI50 [14]: 3.46 µM
GI50 [15]: 10.6 µM
GI50 [16]: 2.17 µM
Activity [17]: 66.2%
GI50 [18]: 3.97 µM
GI50 [19]: 11 µM
GI50 [20]: 5.65 µM
Activity [21]: Active
GI50 [22]: 2.37 µM
GI50 [23]: 2.81 µM
GI50 [24]: 4.15 µM
GI50 [25]: 4.16 µM
Activity [26]: 1.19%
GI50 [27]: 1.79 µM
GI50 [28]: 5.2 µM
Activity [29]: 5.74%
GI50 [30]: 3.46 µM
GI50 [31]: 4.65 µM
GI50 [32]: 6.35 µM
GI50 [33]: 2.49 µM
GI50 [34]: 2.27 µM
viability at 6.5 µM [35]: 31.2%
GI50 [36]: 6.81 µM
